Consider one compound from ChEMBL document CHEMBL4609999, “Novel alkoxyamide-based histone deacetylase inhibitors reverse cisplatin resistance in chemoresistant cancer cells” (Bioorg Med Chem, 2020).

One assay has as its target T1, Histone deacetylase 8 (Homo sapiens, UniProt Q9BY41).
T1 sequence (Q9BY41 whole entry): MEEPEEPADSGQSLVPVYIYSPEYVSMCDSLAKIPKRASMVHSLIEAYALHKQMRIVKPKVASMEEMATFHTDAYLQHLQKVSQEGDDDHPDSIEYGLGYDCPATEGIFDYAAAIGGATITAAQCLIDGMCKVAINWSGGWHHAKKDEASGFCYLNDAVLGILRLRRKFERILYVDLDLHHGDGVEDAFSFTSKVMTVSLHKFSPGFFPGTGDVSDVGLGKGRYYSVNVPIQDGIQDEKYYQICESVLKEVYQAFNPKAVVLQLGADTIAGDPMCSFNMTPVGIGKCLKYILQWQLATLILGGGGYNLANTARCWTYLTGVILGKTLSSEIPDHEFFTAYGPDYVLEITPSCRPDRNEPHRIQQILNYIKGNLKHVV
Description: Inhibition of recombinant human HDAC8.

Assay [1] addresses T2, Protein deacetylase HDAC6 (Homo sapiens, UniProt Q9UBN7).
T2 sequence (Q9UBN7 whole entry): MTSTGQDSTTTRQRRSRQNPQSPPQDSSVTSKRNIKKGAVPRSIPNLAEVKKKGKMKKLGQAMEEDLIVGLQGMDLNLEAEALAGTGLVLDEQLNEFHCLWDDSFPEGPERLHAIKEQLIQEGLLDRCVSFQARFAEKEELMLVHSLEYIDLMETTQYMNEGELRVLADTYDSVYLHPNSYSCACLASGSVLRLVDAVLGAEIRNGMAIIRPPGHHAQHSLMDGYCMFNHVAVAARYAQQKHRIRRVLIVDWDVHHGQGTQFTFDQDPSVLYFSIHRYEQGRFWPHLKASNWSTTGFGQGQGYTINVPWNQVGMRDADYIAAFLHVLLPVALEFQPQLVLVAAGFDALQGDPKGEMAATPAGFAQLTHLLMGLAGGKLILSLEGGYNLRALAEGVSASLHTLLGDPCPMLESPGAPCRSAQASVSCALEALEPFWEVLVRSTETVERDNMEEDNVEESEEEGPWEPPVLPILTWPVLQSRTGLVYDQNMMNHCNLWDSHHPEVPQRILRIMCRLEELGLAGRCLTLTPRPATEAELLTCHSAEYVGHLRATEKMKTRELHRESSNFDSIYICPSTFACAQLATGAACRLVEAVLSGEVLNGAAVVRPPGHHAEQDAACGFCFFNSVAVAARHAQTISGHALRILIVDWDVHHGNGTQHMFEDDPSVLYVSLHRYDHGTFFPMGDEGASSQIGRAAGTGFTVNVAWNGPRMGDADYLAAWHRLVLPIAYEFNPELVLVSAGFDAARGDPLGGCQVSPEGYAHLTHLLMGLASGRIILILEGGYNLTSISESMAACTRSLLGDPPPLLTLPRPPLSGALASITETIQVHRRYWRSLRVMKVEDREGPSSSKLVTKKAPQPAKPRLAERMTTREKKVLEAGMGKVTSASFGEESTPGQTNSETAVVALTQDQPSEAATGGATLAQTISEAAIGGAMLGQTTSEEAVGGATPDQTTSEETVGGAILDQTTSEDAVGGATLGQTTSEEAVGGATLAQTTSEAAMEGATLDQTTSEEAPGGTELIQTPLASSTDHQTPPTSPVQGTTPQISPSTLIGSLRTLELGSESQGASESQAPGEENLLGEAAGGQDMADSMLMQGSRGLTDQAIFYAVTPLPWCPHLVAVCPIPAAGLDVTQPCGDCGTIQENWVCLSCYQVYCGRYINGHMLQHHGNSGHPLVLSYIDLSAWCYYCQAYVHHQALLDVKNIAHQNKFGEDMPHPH
In words: Inhibition of recombinant human HDAC6.

The target of another assay is Histone deacetylase 4 (Homo sapiens, UniProt P56524). Description: Inhibition of recombinant human HDAC4.
Histone deacetylase 4, sequence (P56524 whole entry): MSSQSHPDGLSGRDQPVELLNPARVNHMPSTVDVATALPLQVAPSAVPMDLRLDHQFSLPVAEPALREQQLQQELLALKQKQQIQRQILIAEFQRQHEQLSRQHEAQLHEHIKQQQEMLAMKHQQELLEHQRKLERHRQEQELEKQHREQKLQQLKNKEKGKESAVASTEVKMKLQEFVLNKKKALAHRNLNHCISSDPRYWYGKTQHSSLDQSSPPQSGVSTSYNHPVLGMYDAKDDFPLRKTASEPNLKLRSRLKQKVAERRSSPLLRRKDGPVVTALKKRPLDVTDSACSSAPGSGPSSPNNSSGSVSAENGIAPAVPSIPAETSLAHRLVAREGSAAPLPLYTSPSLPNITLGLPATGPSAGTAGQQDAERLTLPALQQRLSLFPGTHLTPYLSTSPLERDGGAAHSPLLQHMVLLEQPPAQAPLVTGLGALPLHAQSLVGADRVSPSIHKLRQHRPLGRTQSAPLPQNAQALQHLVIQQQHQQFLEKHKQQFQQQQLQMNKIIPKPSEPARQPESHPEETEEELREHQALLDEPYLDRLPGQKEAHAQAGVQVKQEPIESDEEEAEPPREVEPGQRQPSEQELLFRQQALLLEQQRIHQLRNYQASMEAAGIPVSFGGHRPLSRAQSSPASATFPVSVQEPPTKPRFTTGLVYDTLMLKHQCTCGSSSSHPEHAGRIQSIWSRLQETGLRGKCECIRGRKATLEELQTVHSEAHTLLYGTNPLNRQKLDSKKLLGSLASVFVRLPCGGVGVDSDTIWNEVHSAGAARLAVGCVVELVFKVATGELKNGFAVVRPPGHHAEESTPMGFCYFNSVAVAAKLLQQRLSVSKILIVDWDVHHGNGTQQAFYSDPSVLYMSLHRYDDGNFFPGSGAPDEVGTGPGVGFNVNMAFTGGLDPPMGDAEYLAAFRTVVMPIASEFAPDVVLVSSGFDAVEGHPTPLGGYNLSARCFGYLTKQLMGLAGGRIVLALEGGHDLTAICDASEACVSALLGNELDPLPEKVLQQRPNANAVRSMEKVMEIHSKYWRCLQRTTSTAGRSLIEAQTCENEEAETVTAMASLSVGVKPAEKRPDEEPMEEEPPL
The next assay has as its target Histone deacetylase 2 (Homo sapiens, UniProt Q92769). Description: Inhibition of recombinant human HDAC2.
Assay [2] has as its target Histone deacetylase. In words: Inhibition of HDAC in human A2780 cells. In kind it is cell-based.
The test system of the next assay is A2780. In words: Cytotoxicity against human A2780 cells assessed as reduction in cell viability by MTT assay. The assay is classed as functional, cell-based. A general note: Tetrazolium assays rely on reduction of a dye to a coloured formazan, in cell work by metabolically active cells.
In assay [3] the target is Histone deacetylase. In words: Inhibition of HDAC in human Cal27 cells. The assay is classed as cell-based. The settings on record: cal-27.
Assay [4] has as its system CAL-27. In words: Cytotoxicity against human CAL27 cells assessed as reduction in cell viability by MTT assay. In kind it is functional, cell-based.
Assay [5] addresses T3, Protein deacetylase HDAC6 (Homo sapiens) (UniProt Q9UBN7).
T3 sequence (whole entry): T2 sequence (Q9UBN7 whole entry)
In words: Inhibition of HDAC6 in human CAL27 cells assessed as increase in acetylated alpha-tubulin at 5 uM incubated for 24 hrs by immunoblot analysis. In kind it is cell-based. The note with it: CAL-27. The method in brief: (§1)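 Cal27 and Cal27CisR cells incubated 24 h with vehicle or with inhibitor at 1.5, 3 or 5 µM. Western blot for α-tubulin, acetyl-α-tubulin and acetyl-histone H3.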
(In general: Immunoblotting shows a protein as a band on a membrane.)

Assay [6] has as its target T4, Class 1 histone deacetylase (Homo sapiens) (UniProt Q13547+O15379+Q92769+Q9BY41). In words: Inhibition of class 1 histone deacetylase in human CAL27 cells assessed as increase in H3 histone acetylation at 5 uM incubated for 24 hrs by immunoblot analysis. In kind it is cell-based. The settings on record: CAL-27. The method in brief: as §1
The subject of assay [7] is CAL-27. In words: Potentiation of cisplatin-induced cytotoxicity against human CAL27 cells assessed as shift factor by measuring ratio of cisplatin IC50 to cisplatin IC50 in presence of compound at 1.4 uM incubated for 72 hrs followed by cisplatin addition and measured after 72 hrs by MTT assay. In kind it is functional. The method in brief:
(§2)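 MTT shift assay. Cal27 cells received HDACi at 0.2, 0.4 or 1.4 µM; Cal27CisR cells received 0.8 or 6 µM. Cells were incubated 72 h with a cisplatin range. Shift factor = cisplatin IC50 alone / cisplatin IC50 with HDACi, significance by t-test (p<0.05). Pooled mean of ≥3 experiments, each in triplicate.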

Assay [8] in a line: Potentiation of cisplatin-induced cytotoxicity against human Cal27CisR cells assessed as shift factor by measuring ratio of cisplatin IC50 to cisplatin IC50 in presence of compound at 6 uM incubated for 72 hrs followed by cisplatin addition and measured after 72 hrs by MTT assay. In kind it is functional. The method in brief:
as §2

Assay [9] relates to CAL-27. In words: Induction of apoptosis in human CAL27 cells assessed as increase in caspase 3/7 activation at 2.8 uM incubated for 24 hrs by Hoechst 33342 staining based fluorescence assay. The assay is classed as functional, cell-based.
Assay [10] has as its system CAL-27. Description: Potentiation of cisplatin-induced apoptosis in human CAL27 cells assessed as increase in caspase 3/7 activation at 2.8 uM incubated for 24 hrs followed by cisplatin addition by Hoechst 33342 staining based fluorescence assay. In kind it is functional, cell-based. The method in brief: (§3)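 Cal27 cells pretreated with HDACi at 0.4, 0.8 or 2.8 µM, then 24 h more with 3 µM cisplatin. Cal27CisR cells pretreated at 0.8 or 8 µM, then 24 h with 25 µM cisplatin. 100 µM cisplatin as positive control. Active caspase 3/7 imaged by green fluorescence, nuclei counterstained with Hoechst 33342 (blue).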

For assay [11], the species on record is Homo sapiens. Description: Induction of apoptosis in human Cal27CisR cells assessed as increase in caspase 3/7 activation at 8 uM incubated for 24 hrs by Hoechst 33342 staining based fluorescence assay. In kind it is functional, cell-based.
The species entered for assay [12] is Homo sapiens. In words: Potentiation of cisplatin-induced apoptosis in human Cal27CisR cells assessed as increase in caspase 3/7 activation at 8 uM incubated for 24 hrs followed by cisplatin addition by Hoechst 33342 staining based fluorescence assay. The assay is classed as functional, cell-based. The essentials: as §3
The target in assay [13] is T3, Protein deacetylase HDAC6 (Homo sapiens). Description: Inhibition of HDAC6 in human Cal27CisR cells assessed as increase in acetylated alpha-tubulin at 5 uM incubated for 24 hrs by immunoblot analysis. The assay is classed as cell-based. The method in brief: as §1
Assay [14] has as its target T4, Class 1 histone deacetylase (Homo sapiens). In words: Inhibition of class 1 histone deacetylase in human Cal27CisR cells assessed as increase in H3 histone acetylation at 5 uM incubated for 24 hrs by immunoblot analysis. In kind it is cell-based. The method in brief: as §1

Active and inactive are the calls of the source. The rule behind the calls is not given here.

Histone deacetylase 2, sequence (Q92769 whole entry): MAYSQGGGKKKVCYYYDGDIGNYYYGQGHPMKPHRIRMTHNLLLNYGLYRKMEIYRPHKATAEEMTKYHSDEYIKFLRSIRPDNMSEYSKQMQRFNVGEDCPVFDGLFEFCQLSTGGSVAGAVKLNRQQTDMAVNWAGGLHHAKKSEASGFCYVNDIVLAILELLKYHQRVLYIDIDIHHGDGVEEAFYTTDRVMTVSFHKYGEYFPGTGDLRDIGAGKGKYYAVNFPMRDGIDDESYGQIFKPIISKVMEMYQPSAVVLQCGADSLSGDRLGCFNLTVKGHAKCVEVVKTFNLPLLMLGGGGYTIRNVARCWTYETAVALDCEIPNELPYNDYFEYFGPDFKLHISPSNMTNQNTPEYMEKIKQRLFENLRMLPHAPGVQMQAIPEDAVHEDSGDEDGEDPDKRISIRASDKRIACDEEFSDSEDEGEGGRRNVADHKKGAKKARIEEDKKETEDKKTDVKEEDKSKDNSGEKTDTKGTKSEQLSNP

As usually defined, the Ki is a measure of affinity in units of concentration, obtained from inhibition or displacement. The IC50 is the midpoint of a concentration-inhibition curve. As for `COc1cc(C(=O)NOCCCCCC(=O)NO)cc(OC)c1OC`, the Ki at Histone deacetylase 8 worked out at 6.4 µM; in [1], 0.06 µM; at Histone deacetylase 4 it was 93.1 µM; at Histone deacetylase 2, 0.09 µM. For the same compound, the IC50 against Histone deacetylase [2] was determined as 1.18 µM; in the assay on A2780, 13.8 µM; on Histone deacetylase [3], 1.48 µM; in the assay with CAL-27 [4], 3.07 µM. In addition, the inhibition entry in assay [5], in assay [6], in [13] and in [14] was “Active” each time. Besides, the figures for the PF (with CAL-27 [7]; in [8]) were 1.95 and 7.73, respectively. Also, the outcome in the assay on CAL-27 [9], with CAL-27 [10], in the assay filed under Homo sapiens [11] and in the assay filed under Homo sapiens [12] was Active.
